The values below come from ChEMBL document CHEMBL5055634 (J Med Chem, 2021).

Structures are written as SMILES. Activity calls are given as the source filed them.

Assay [1] relates to Pseudomonas aeruginosa PAO1. The assay is described as follows: Binding affinity to Pseudomonas aeruginosa PA01 cell wall at 10 uM incubated for 1 hr in dark. The gist of the method: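 Indirect cell-binding assay. Pelleted overnight PAO1 cells were resuspended and diluted 10-fold in PBS, then given compound at 10 μM for 1 h at 37 °C in the dark. After centrifugation, the supernatant visible spectrum (380–700 nm) was compared with the spectrum of each compound alone; a drop in absorbance indicates binding.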

In assay [2] the test system is Pseudomonas aeruginosa. The assay is described as follows: Antimicrobial activity against Pseudomonas aeruginosa PA01 assessed as inhibition of microbial growth measured after 24 hrs by broth dilution method. Format: functional. The conditions noted are these: PAO1. The gist of the method: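 Broth dilution MIC against P. aeruginosa PAO1. Overnight LB cultures (37 °C, 200 rpm) diluted 100-fold to 10^7 CFU/mL. Two-fold dilution series from 200 to 0.1 μg/mL, 24 h at 37 °C. MIC taken as the lowest concentration with no detectable turbidity. Run at least three times.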
In general terms: Dilution methods test growth across graded concentrations, often in twofold steps.

The next assay deals with HCT-116. The assay is described as follows: Antitumour activity against human HCT-116 cells assessed as cell growth inhibition at 0.1 to 75 uM incubated for 72 hrs by MTT assay. Format: functional, cell-based. The conditions noted are these: dose 0.1-75 µM. In outline: (§1)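 MTT viability assay. Cells were plated at line-specific densities and left to attach 24 h, then exposed 72 h at 37 °C to 0.1–75 μM, eight replicates per concentration, with 0.2% DMSO controls. MTT was added for 3 h at 37 °C, formazan dissolved in DMSO and read at 570 nm. IC50 came from nonlinear regression; mean ± ES of 4/5 independent experiments.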
(In general: Tetrazolium dyes change colour on reduction, which living cells bring about.)

The test system of another assay is MDA-MB-231. The assay is described as follows: Antitumour activity against human MDA-MB-231 cells assessed as cell growth inhibition at 0.1 to 75 uM incubated for 72 hrs by MTT assay. To be noted: dose 0.1-75 µM. Type of assay: functional, cell-based. The gist of the method:
as §1

The test system of assay [3] is PC-3. The assay is described as follows: Antitumor activity against human PC-3 cells assessed as cell growth inhibition at 0.1 to 75 uM incubated for 72 hrs by MTT assay. Type of assay: functional, cell-based. To be noted: dose 0.1-75 µM. In outline:
as §1

Assay [4] relates to DU-145. The assay is described as follows: Antitumor activity against human DU-145 cells assessed as cell growth inhibition at 0.1 to 75 uM incubated for 72 hrs by MTT assay. Format: functional, cell-based. The conditions noted are these: dose 0.1-75 µM. In outline:
as §1

Assay [5] has as its system PC-3. The assay is described as follows: Antitumor activity against human PC-3 cells assessed as cell growth inhibition incubated for 72 hrs by MTT assay. Type of assay: functional, cell-based. To be noted: PC-3, 72 h. The gist of the method: as §1
Assay [6] relates to DU-145. The assay is described as follows: […] against human DU-145 cells assessed as reduction in cell viability by measuring difference in IC50 pretreated for 24 hrs followed by white light irradiation for 1 hr further incubated for 48 hrs in drug free medium by MTT assay. Type of assay: functional, cell-based. In outline: (§2)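 Prostate cells were treated for 24 h, irradiated 1 h with white or blue light (dark-kept comparison), then incubated 48 h in drug-free medium.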

Assay [7] relates to DU-145. The assay is described as follows: […] against human DU-145 cells assessed as reduction in cell viability by measuring difference in IC50 pretreated for 24 hrs followed by blue light irradiation for 1 hr further incubated for 48 hrs in drug free medium by MTT assay. Format: functional, cell-based. The gist of the method: as §2
Assay [8] deals with PC-3. The assay is described as follows: […] against human PC-3 cells assessed as reduction in cell viability by measuring difference in IC50 pretreated for 24 hrs followed by white light irradiation for 1 hr further incubated for 48 hrs in drug free medium by MTT assay. Format: functional, cell-based. In outline:
as §2

The subject of assay [9] is PC-3. The assay is described as follows: […] against human PC-3 cells assessed as reduction in cell viability by measuring difference in IC50 pretreated for 24 hrs followed by blue light irradiation for 1 hr further incubated for 48 hrs in drug free medium by MTT assay. Format: functional, cell-based. In outline: as §2
Assay [10] is described as follows: Induction of NO production aqueous solution assessed as nitrite level at 80 uM measured after 1 hr of white light irradiation by griess reagent based assay. Type of assay: functional. In outline: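 Griess assay. Aqueous compound at 160 μM was mixed 1:1 with Griess reagent, giving 80 μM, in a quartz cuvette. The mix was irradiated with a 300 W tungsten lamp at 40 cm for 15 min, 1 h or 2 h. Absorbance was read at 540 nm and nitrite quantified against a NaNO2 standard curve (5–50 μM).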
A general note: Griess reagent forms a coloured azo dye with nitrite.

Assay [11] has as its system Pseudomonas aeruginosa. The assay is described as follows: Photodynamic antimicrobial activity against Pseudomonas aeruginosa PA01 assessed as bacterial eradication at 10 uM incubated for 10 min in dark followed by irradiation with 20J/cm2 light by viability count technique. Type of assay: functional, organism-based. To be noted: PAO1. The gist of the method: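 Photoinactivation assay. Overnight cultures were diluted in 10 mM phosphate buffer, pH 7.4, to ~10^6 CFU/mL. Compound was added at 10 μM and held 10 min in the dark, then irradiated at 410 ± 10 nm (20 J/cm2); dark controls were not irradiated. Survivors were counted on LB agar after overnight 37 °C incubation and reported as CFU/mL; at least three independent experiments.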

As for `COC(=O)c1cn(C2CC2)c2cc(N3CCN(CCNc4ccc([N+](=O)[O-])c(C(F)(F)F)c4)CC3)c(F)cc2c1=O`, the outcome (in assay [1]; in the assay with HCT-116; with MDA-MB-231; with PC-3 [3]; in the assay on DU-145 [4]) was Active. In addition, in the assay on Pseudomonas aeruginosa [2], the MIC worked out at 25 µg/mL.
For `O=C(O)c1cn(C2CC2)c2cc(N3CCN(CCCNc4ccc([N+](=O)[O-])c(C(F)(F)F)c4)CC3)c(F)cc2c1=O`, the result (in [1]; with HCT-116; with MDA-MB-231; in the assay with PC-3 [3]; in the assay on DU-145 [4]) was Active. In the assay with Pseudomonas aeruginosa [2], the MIC came out at 25 µg/mL. For the same compound, the IC50 in the assay on PC-3 [5] was under 3000 nM. The result in the assay on DU-145 [6], with DU-145 [7], in the assay on PC-3 [8] and in the assay with PC-3 [9] was inactive. Further, the Activity in assay [10] came out at 6.2 µM.
Consider `CCn1cc(C(=O)O)c(=O)c2cc(F)c(N3CCN(CCCNc4ccc([N+](=O)[O-])c(C(F)(F)F)c4)CC3)cc21`, for which the result in assay [1] was Active. For the same compound, the MIC in the assay on Pseudomonas aeruginosa [2] was found to be 25 µg/mL. In assay [10], the Activity was determined as 1.8 µM.
Turning to `O=C(O)c1cn(C2CC2)c2cc(N3CCN(c4ccc([N+](=O)[O-])c(C(F)(F)F)c4)CC3)c(F)cc2c1=O`, the result (in assay [1]; with HCT-116; in the assay with MDA-MB-231; with PC-3 [3]; in the assay with DU-145 [4]) was Active. In the assay with Pseudomonas aeruginosa [2], the MIC was 25 µg/mL. The Activity in assay [10] was 0.6 µM.
As for `COC(=O)c1cn(C2CC2)c2cc(N3CCN(CCCNc4ccc([N+](=O)[O-])c(C(F)(F)F)c4)CC3)c(F)cc2c1=O`, the result (in assay [1]; in the assay on HCT-116; in the assay with MDA-MB-231; in the assay on PC-3 [3]; in the assay with DU-145 [4]) was Active. Moreover, in the assay on Pseudomonas aeruginosa [2], the minimal inhibitory concentration (MIC) was 25 µg/mL.
Turning to `CCn1cc(C(=O)O)c(=O)c2cc(F)c(N3CCN(c4ccc([N+](=O)[O-])c(C(F)(F)F)c4)CC3)cc21`, the outcome in assay [1] was Active. The MIC in the assay on Pseudomonas aeruginosa [2] stood at 25 µg/mL. Further, in assay [10], the Activity stood at 3.1 µM.
On to `O=C(O)c1cn(C2CC2)c2cc(N3CCN(CCNc4ccc([N+](=O)[O-])c(C(F)(F)F)c4)CC3)c(F)cc2c1=O`, for which the outcome (in assay [1]; with HCT-116; in the assay with MDA-MB-231; in the assay on PC-3 [3]; in the assay on DU-145 [4]) was Active. Also, the MIC in the assay with Pseudomonas aeruginosa [2] turned out to be 25 µg/mL. In addition, the Activity in assay [10] came out at 0.5 µM.
With `COC(=O)c1cn(C2CC2)c2cc(N3CCN(c4ccc([N+](=O)[O-])c(C(F)(F)F)c4)CC3)c(F)cc2c1=O`, the result (in assay [1]; in the assay with HCT-116; in the assay on MDA-MB-231; in the assay with PC-3 [3]; in the assay with DU-145 [4]) was Active. The MIC with Pseudomonas aeruginosa [2] worked out at 25 µg/mL.
For the compound `CCn1cc(C(=O)OC)c(=O)c2cc(F)c(N3CCN(c4ccc([N+](=O)[O-])c(C(F)(F)F)c4)CC3)cc21`, in assay [1], the result was Active. In the assay on Pseudomonas aeruginosa [2], the MIC is 25 µg/mL.
Consider `CCn1cc(C(=O)OC)c(=O)c2cc(F)c(N3CCN(CCCNc4ccc([N+](=O)[O-])c(C(F)(F)F)c4)CC3)cc21`, for which the result in assay [1] was Active. In addition, in the assay on Pseudomonas aeruginosa [2], the MIC came to 25 µg/mL.
Turning to `CCn1cc(C(=O)OC)c(=O)c2cc(F)c(N3CCN(CCNc4ccc([N+](=O)[O-])c(C(F)(F)F)c4)CC3)cc21`, in [1], the result was Active. In addition, the minimum inhibitory concentration (MIC) in the assay on Pseudomonas aeruginosa [2] worked out at 25 µg/mL.
With `CCn1cc(C(=O)O)c(=O)c2cc(F)c(N3CCN(CCNc4ccc([N+](=O)[O-])c(C(F)(F)F)c4)CC3)cc21`, the outcome with Pseudomonas aeruginosa [11], with DU-145 [6], with DU-145 [7], in the assay with PC-3 [8] and with PC-3 [9] was inactive. Besides, the outcome in [1] was Active. In addition, in the assay on Pseudomonas aeruginosa [2], the MIC amounted to 25 µg/mL. Besides, in [10], the Activity was 0.2 µM.

Usually MIC stands for the smallest concentration in the dilution series that meets the test's criterion for growth inhibition. What is called IC50 is the midpoint of a concentration-inhibition curve.
